Experimental findings from ChEMBL document CHEMBL1132974 (J Med Chem, 2000) are described below.

Molecules are shown by their SMILES. Where “and” joins values, the source holds several entries; their conditions need not be identical. Equal entries are not always repeated.

In test [1] the target is Histamine H1 receptor (Cavia porcellus, UniProt P31389). Kind of test: Effective concentration for agonist activity in guinea pig ileum whole segment. It is filed as functional, tissue-based.
The target in test [2] is Histamine H1 receptor (Cavia porcellus) (UniProt P31389). Kind of test: Negative logarithm of receptor dissociation constant Kp was reported. The class given is functional. In a few lines:
(§1)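 Guinea-pig ileum (0.1 µM atropine, 37 °C Tyrode's). […] Where several partial-agonist concentrations were used, the overall value comes from a Kaumann-Marano plot with slope constrained to unity.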

Test [3] has the same target. Kind of test: Intrinsic activity of the compounddwas reported in guinea pig ileum whole segment. It is filed as functional, tissue-based.
Test [4] shares this target. Kind of test: Relative potency in guinea pig ileum whole segment; value ranges from 4 to 15. It is filed as functional, tissue-based.
Another test is filed under the species Cavia porcellus. Nature of the test: Mepyramine concentration required to antagonise histaprodifens compound induced effects in guinea pig or rat assays. The class given is functional, organism-based.
Test [5] has as its target Histamine H1 receptor (Cavia porcellus) (UniProt P31389). Nature of the test: Negative logarithm of receptor dissociation constant Kp was reported in guinea pig ileum whole segment. The class given is functional, tissue-based. In a few lines:
as §1

Test [6] shares this target. Nature of the test: concentration of mepyramine was determined. The class given is functional.
The target of test [7] is Serotonin 3 (5-HT3) receptor. Nature of the test: Compound was evaluated for its antagonist affinity towards 5-hydroxytryptamine 3 receptor of guinea pig. The class given is functional, Cavia porcellus. In short, it runs like this:
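Functional antagonism assays in guinea-pig tissues, each run with 1 µM mepyramine present: M3 (whole ileum), β1 (right atrium), 5-HT1B (iliac artery), 5-HT3 (quiescent ileal longitudinal muscle with myenteric plexus). Results are given as apparent pA2, or pD'2 when only curve depression occurred.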

Test [8] addresses Histamine H1 receptor (Rattus norvegicus) (UniProt P31390). Kind of test: The compound was evaluated for intrinsic activity in relaxed rat aortic rings with intact endothelium, submaximally precontracted with 15.8 nM U-46,619. The class given is functional, tissue-based. On the set-up: unit not given here. The note with it: Aorta.
Target sequence in this assay (P31390 whole entry): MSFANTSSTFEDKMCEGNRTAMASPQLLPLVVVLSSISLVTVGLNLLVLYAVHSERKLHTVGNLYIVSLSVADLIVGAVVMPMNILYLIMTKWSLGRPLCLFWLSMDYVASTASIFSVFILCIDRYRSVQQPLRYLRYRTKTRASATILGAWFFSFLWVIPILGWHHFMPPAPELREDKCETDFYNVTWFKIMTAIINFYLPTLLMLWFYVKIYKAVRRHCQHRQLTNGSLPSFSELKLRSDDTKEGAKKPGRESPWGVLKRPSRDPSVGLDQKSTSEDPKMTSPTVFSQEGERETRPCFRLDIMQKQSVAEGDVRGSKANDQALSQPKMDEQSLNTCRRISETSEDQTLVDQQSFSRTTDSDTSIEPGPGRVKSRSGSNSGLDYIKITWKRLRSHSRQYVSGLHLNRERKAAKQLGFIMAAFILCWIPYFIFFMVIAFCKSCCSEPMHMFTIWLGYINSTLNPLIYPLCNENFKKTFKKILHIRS
The target of test [9] is Histamine H1 receptor (Cavia porcellus) (UniProt P31389). Nature of the test: Intrinsic activity was reported in guinea pig ileum whole segment. It is filed as functional, tissue-based.
The target is the same in test [10]. Kind of test: Relative potency in guinea pig ileum whole segment; value ranges from 0.4 to 0.6. The class given is functional, tissue-based.
The target in test [11] is Histamine H1 receptor (Rattus norvegicus) (UniProt P31390). Nature of the test: concentration of mepyramine was determined.
Target sequence in this assay (P31390 whole entry, looked up): as the sequence (P31390 whole entry) above
In test [12] the target is Histamine H1 receptor (Rattus norvegicus, UniProt P31390). Nature of the test: Effective concentration for agonism activity in relaxed rat aortic rings with intact endothelium, submaximally precontracted with 15.8 nM U-46,619. The class given is functional, tissue-based, Aorta.
For test [13], the target named is Histamine H1 receptor (Rattus norvegicus) (UniProt P31390). Kind of test: Relative potency was recorded in relaxed rat aortic rings with intact endothelium, submaximally precontracted with 15.8 nM U-46,619; value ranges from 244 to 450. It is filed as functional, tissue-based. The note with it: Aorta.
Target sequence in this assay (P31390 whole entry): as above
Test [14] concerns the target Histamine H1 receptor (Cavia porcellus) (UniProt P31389). Nature of the test: Relative potency in guinea pig ileum whole segment; value ranges from 51 to 88. It is filed as functional, tissue-based.
In test [15] the target is Histamine H1 receptor (Rattus norvegicus) (UniProt P31390). Kind of test: Relative potency was recorded in relaxed rat aortic rings; value ranges from […] to […]. The class given is functional, tissue-based. The note with it: Aorta.
Target sequence in this assay (P31390 whole entry): as above
Test [16] concerns the target Histamine H1 receptor (Cavia porcellus) (UniProt P31389). Kind of test: Intrinsic activity was reported in guinea pig ileal whole segment. It is filed as functional.
For test [17] the target is unchanged. Kind of test: Relative potency was recorded in endothelium-denuded guinea pig; value ranges from 5.68 to 5.93. The class given is functional. In a few lines: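 Guinea-pig thoracic aortic rings (2–4 mm), endothelium rubbed off, isometric (10 mN), modified Krebs-Henseleit (1.80 mM Ca2+), 37 °C. Cimetidine, corticosterone and cocaine (30 µM each), prazosin and yohimbine (0.3 µM each) and propranolol (0.1 µM) were present. […] The pEC50 shift was corrected using untreated control preparations.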

Test [18] has as its target Histamine H1 receptor (Rattus norvegicus) (UniProt P31390). Nature of the test: The compound was evaluated for intrinsic activity i.e. maximum histamine controls relative to contraction evoked by 10 uM PGF2-alpha in relaxed rat aortic rings. The following applies: Aorta. The class given is functional, tissue-based.
Target sequence in this assay (P31390 whole entry): as above
In test [19] the target is Histamine H1 receptor (Cavia porcellus) (UniProt P31389). Nature of the test: pA2 was recorded in endothelium-denuded guinea pig(pre contracted with PGF-2 alpha).value ranges from 5.66 to 6.19.
The target is the same in test [20]. Kind of test: Intrinsic activity was reported in endothelium-denuded guinea pig(pre contracted with PGF-2 alpha) at a concentration of 10 uM. The class given is functional. In a few lines:
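Endothelium-denuded guinea-pig aortic rings, set up as in the contraction assay, challenged twice with PGF2α (10 µM). Rings were precontracted with a threshold PGF2α level (usually 0.4–1.5 µM, 10–20% of the 10 µM response).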

The target is the same in test [21]. Kind of test: Intrinsic activity was reported at a concentration of 10 uM. It is filed as functional.

Sequence of Histamine H1 receptor (Cavia porcellus, UniProt P31389) (P31389 whole entry): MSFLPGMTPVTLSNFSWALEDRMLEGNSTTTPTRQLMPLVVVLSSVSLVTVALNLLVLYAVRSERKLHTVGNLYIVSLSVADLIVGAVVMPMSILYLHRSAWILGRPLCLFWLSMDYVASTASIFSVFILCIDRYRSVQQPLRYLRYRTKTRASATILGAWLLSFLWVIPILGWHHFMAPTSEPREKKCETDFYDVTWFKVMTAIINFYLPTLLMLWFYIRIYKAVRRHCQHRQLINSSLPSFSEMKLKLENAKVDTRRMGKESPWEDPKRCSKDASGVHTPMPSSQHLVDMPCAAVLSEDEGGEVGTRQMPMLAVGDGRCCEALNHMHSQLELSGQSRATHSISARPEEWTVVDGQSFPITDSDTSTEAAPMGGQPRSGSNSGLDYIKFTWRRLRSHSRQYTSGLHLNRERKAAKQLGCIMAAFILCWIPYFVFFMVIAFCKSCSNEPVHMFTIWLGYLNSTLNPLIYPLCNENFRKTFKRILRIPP
Sequence of Histamine H1 receptor (Cavia porcellus) (P31389 whole entry): as above
Sequence of Histamine H1 receptor (Rattus norvegicus, UniProt P31390) (P31390 whole entry): as the sequence (P31390 whole entry) above

As to `NCCc1c[nH]c(C(c2ccccc2)c2ccccc2)n1`, the EC50 on Histamine H1 receptor [1] is 2570 nM. In addition, in [2], the pKp is 5.37. In [3], the Emax was determined as 28. In addition, the Relative potency in test [4] came to 8.
Take `CNCCc1c[nH]c(CCC(c2ccccc2)c2ccccc2)n1`: the Concentration in the test filed under Cavia porcellus is 0.1 µM; in test [6] it was 0.003 µM and 0.005 µM. The same compound returned a pKp in [5] of 6.45. In test [7], this compound displayed a pA2 of under 5.8. For the same compound, the Emax in test [8] came out at 55.
In turn, `NCCc1c[nH]c(CC(c2ccccc2)c2ccccc2)n1` had an EC50 at Histamine H1 receptor [1] of 40700 nM. Besides, the pKp in [2] came to 3.87. The compound further registered an Emax in test [9] of 50. In [10], this compound registered a Relative potency of 0.5.
The compound `c1ccc(C(CCc2nc(CCN3CCCC3)c[nH]2)c2ccccc2)cc1` registered a Concentration in [11] of 100 nM. In addition, the pKp in [5] came to 6.52. Further, the EC50 on Histamine H1 receptor [1] was 295 nM; at Histamine H1 receptor [12] it was 1350 nM. In addition, the Emax in test [9] came out at 28; in test [8], 21. The Relative potency came out at 331 in test [13] and 67 in [14].
Turning to `NCCc1c[nH]c(CCCC(c2ccccc2)c2ccccc2)n1`, the pA2 was found to be 5.72 in test [15], 5.8 in test [17] and 5.92 in [19]. Besides, the Emax in test [16] amounted to 2; in [18], 0; in [20], 0; in [21] it was 0. For the same compound, the pKp in [2] was found to be 5.94.
